According to ChEMBL document CHEMBL1125286, “Zatosetron, a potent, selective, and long-acting 5HT3 receptor antagonist: synthesis and structure-activity relationships” (J Med Chem, 1992):

Columns and labels:
[1] = target: T1, Serotonin 3 (5-HT3) receptor (Rattus norvegicus) (UniProt P35563+Q9JJ16); assay: Compound was tested for the inhibition of 5-HT-induced bradycardia after peroral administration in urethane-anesthetized rats
[2] = target: T1, Serotonin 3 (5-HT3) receptor (Rattus norvegicus); assay: 5-hydroxytryptamine 3 receptor antagonistic activity measured by inhibition of 5-HT-induced bradycardia (iv administration 10 ug/kg dose in urethane-anesthetized rats); format: functional, organism-based
Summary of the method: (§1)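 Urethane-anesthetized rats. First 5HT challenge 30 μg/kg iv gives a transient bradycardia. Once heart rate is back at steady state (≤5 min), test compound or saline goes in via the femoral vein. 5HT 30 μg/kg iv is repeated 15 min later. % inhibition is the difference between first and second bradycardia at peak, each animal its own control. Means ± SEM, groups of 3–16 rats.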

[3] = target: T1, Serotonin 3 (5-HT3) receptor (Rattus norvegicus); assay: Compound was tested for the inhibition of 5-HT-induced bradycardia after peroral administration of 0.3 mg/kg at 1 hour in urethane-anesthetized rats; format: functional, organism-based; set-up: dose 0.3 mg/kg; details: at 0.3 mg/kg
Summary of the method: (§2)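 Duration study. Antagonist or vehicle is given by oral gavage to conscious rats. Rats are then urethane-anesthetized, surgically prepared and challenged with 5HT 0.03 mg/kg iv at the stated time after dosing. Peak inhibition of bradycardia is measured against vehicle-treated controls. Means ± SEM, groups of 3–11 rats.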

[4] = target: T1, Serotonin 3 (5-HT3) receptor (Rattus norvegicus); assay: 5-hydroxytryptamine 3 receptor antagonistic activity was measured by the inhibition of 5H+ T-induced bradycardia after iv administration of 3 ug/kg dose in urethane-anesthetized rats; format: functional, organism-based
Summary of the method: (§3)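 Urethane-anesthetized rats; antagonist or saline given iv via femoral vein after heart rate settled (≤5 min) from an initial 5HT challenge (30 µg/kg iv). 5HT was given again 15 min later. Peak bradycardia measured, each rat its own control; % inhibition = difference between first and second responses. Groups of 3–16 rats, means ± SEM.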

[5] = system: Serotonin 3 receptor (Cavia porcellus); assay: In vitro binding affinity was measured for 5-hydroxytryptamine 3 receptor in the guinea pig ileum.
[6] = target: T1, Serotonin 3 (5-HT3) receptor (Rattus norvegicus); assay: Compound was tested for the inhibition of 5-HT-induced bradycardia after peroral administration of 0.3 mg/kg at 6 hours in urethane-anesthetized rats; format: functional, organism-based; set-up: dose 0.3 mg/kg; details: at 0.3 mg/kg
Summary of the method: as §2

[7] = target: T1, Serotonin 3 (5-HT3) receptor (Rattus norvegicus); assay: Inhibition of 5-HT-induced bradycardia by 5-hydroxytryptamine 3+; format: functional
[8] = target: T1, Serotonin 3 (5-HT3) receptor (Rattus norvegicus); assay: 5-hydroxytryptamine 3 receptor antagonistic activity was measured by the inhibition of 5H+ T-induced bradycardia after po administration of 100 ug/kg dose in urethane-anesthetized rats; format: functional, organism-based
Summary of the method: (§4)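 Fasted rats dosed by gavage (5 mL/kg) with compound or distilled-water vehicle. Urethane anesthesia and surgical preparation 15–20 min before challenge. 5HT 0.03 mg/kg iv given 1 h after dosing. Peak bradycardia is compared with vehicle-treated controls. Means ± SEM, groups of 3–11 rats.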

[9] = target: T1, Serotonin 3 (5-HT3) receptor (Rattus norvegicus); assay: 5-hydroxytryptamine 3 receptor antagonistic activity was measured by the inhibition of 5H+ T-induced bradycardia after po administration of 1000 ug/kg dose in urethane-anesthetized rats; format: functional, organism-based
Summary of the method: as §4

[10] = target: T1, Serotonin 3 (5-HT3) receptor (Rattus norvegicus); assay: Compound was tested for the inhibition of 5-HT-induced bradycardia after peroral administration of 0.3 mg/kg at 0.5 hours in urethane-anesthetized rats; format: functional, organism-based; set-up: dose 0.3 mg/kg; details: at 0.3 mg/kg
Summary of the method: as §2

[11] = target: T1, Serotonin 3 (5-HT3) receptor (Rattus norvegicus); assay: Compound was tested for the inhibition of 5-HT-induced bradycardia after peroral administration of 0.3 mg/kg at 3 hours in urethane-anesthetized rats; format: functional, organism-based; set-up: dose 0.3 mg/kg; details: at 0.3 mg/kg
Summary of the method: as §2

[12] = target: T1, Serotonin 3 (5-HT3) receptor (Rattus norvegicus); assay: 5-hydroxytryptamine 3 receptor antagonistic activity was measured by the inhibition of 5H+ T-induced bradycardia after iv administration of 1 ug/kg dose in urethane-anesthetized rats; format: functional, organism-based
Summary of the method: as §1

[13] = target: T1, Serotonin 3 (5-HT3) receptor (Rattus norvegicus); assay: Compound was tested for the inhibition of 5-HT-induced bradycardia after peroral administration of 0.03 mg/kg at 1 hour in urethane-anesthetized rats; format: functional, organism-based; set-up: dose 0.03 mg/kg; details: at 0.03 mg/kg
Summary of the method: as §2

[14] = target: T1, Serotonin 3 (5-HT3) receptor (Rattus norvegicus); assay: Compound was tested for the inhibition of 5-HT-induced bradycardia after peroral administration of 0.03 mg/kg at 6 hours in urethane-anesthetized rats; format: functional, organism-based; set-up: dose 0.03 mg/kg; details: at 0.03 mg/kg
Summary of the method: as §2

[15] = target: T1, Serotonin 3 (5-HT3) receptor (Rattus norvegicus); assay: Compound was tested for the inhibition of 5-HT-induced bradycardia after peroral administration of 0.03 mg/kg at 3 hours in urethane-anesthetized rats; format: functional, organism-based; set-up: dose 0.03 mg/kg; details: at 0.03 mg/kg
Summary of the method: as §2

[16] = target: T1, Serotonin 3 (5-HT3) receptor (Rattus norvegicus); assay: Compound was tested for the inhibition of 5-HT-induced bradycardia after intravenous administration of 1 ug/kg dose in urethane-anesthetized rats; format: functional, organism-based
Summary of the method: as §3

[17] = target: T1, Serotonin 3 (5-HT3) receptor (Rattus norvegicus); assay: Compound was tested for the inhibition of 5-HT-induced bradycardia after peroral administration of 1000 ug/kg dose in urethane-anesthetized rats; format: functional, organism-based
Summary of the method: as §4

[18] = target: T1, Serotonin 3 (5-HT3) receptor (Rattus norvegicus); assay: Compound was tested for the inhibition of 5-HT-induced bradycardia after peroral administration of 10 mg/kg at 3 hours in urethane-anesthetized rats; format: functional, organism-based; set-up: dose 10 mg/kg; details: at 10 mg/kg
Summary of the method: as §2

[19] = target: T1, Serotonin 3 (5-HT3) receptor (Rattus norvegicus); assay: 5-hydroxytryptamine 3 receptor antagonistic activity as inhibition of 5-HT-induced bradycardia after iv administration of 100 ug/kg dose in urethane-anesthetized rats; format: functional, organism-based
Summary of the method: as §1

[20] = target: T1, Serotonin 3 (5-HT3) receptor (Rattus norvegicus); assay: Compound was tested for the inhibition of 5-HT-induced bradycardia after peroral administration of 10 mg/kg at 1 hour in urethane-anesthetized rats; format: functional, organism-based; set-up: dose 10 mg/kg; details: at 10 mg/kg
Summary of the method: as §2

Row | Compound | ED50 [1] [mg/kg] | inhibition [2] [%] | inhibition [3] [%] | inhibition [4] [%] | -Log KB [5] | inhibition [6] [%] | ED50 [7] [mg/kg] | inhibition [8] [%] | inhibition [9] [%] | inhibition [10] [%] | inhibition [11] [%] | inhibition [12] [%] | inhibition [13] [%] | inhibition [14] [%] | inhibition [15] [%] | inhibition [16] [%] | inhibition [17] [%] | inhibition [18] [%] | inhibition [19] [%] | inhibition [20] [%]
1 | CC1Cc2cc(Cl)cc(C(=O)OC3CC4CCC(C3)N4C)c2O1 (stereo not given) | 0.179 | 69 | 66.2 | 50.8 | 7.88 | 0 | 0.0042 | 33.1 | 94.7 | 92.6 | 60.5 | 5.6 | – | – | – | – | – | – | – | –
2 | CN1[C@@H]2CC[C@H]1C[C@@H](OC(=O)c1cc(Cl)cc3c1OC(C)(C)C3)C2 | 0.0088 | 82.7 | – | 19.3 | 7.92 | – | 0.0046 | – | – | – | – | – | 86.2 | 20.6 | 58 | – | – | – | – | –
3 | Cc1cc2c(c(C(=O)OC3CC4CCC(C3)N4C)c1)OC(C)C2 (stereo not given) | 5.17 | 66.7 | – | 14.4 | 7.32 | – | 0.0126 | – | – | – | – | – | – | – | – | 3.3 | 11.6 | 0 | 78.2 | 74.8
